{
  "source": "paper PMC6233868",
  "about": "(Journal of nuclear medicine : official publication, Society …, 2016)",
  "key": {"hNIS [1]": {"target": "T1, hNIS (Homo sapiens, UniProt Q92911)", "T1 sequence (Q92911 1-643)": "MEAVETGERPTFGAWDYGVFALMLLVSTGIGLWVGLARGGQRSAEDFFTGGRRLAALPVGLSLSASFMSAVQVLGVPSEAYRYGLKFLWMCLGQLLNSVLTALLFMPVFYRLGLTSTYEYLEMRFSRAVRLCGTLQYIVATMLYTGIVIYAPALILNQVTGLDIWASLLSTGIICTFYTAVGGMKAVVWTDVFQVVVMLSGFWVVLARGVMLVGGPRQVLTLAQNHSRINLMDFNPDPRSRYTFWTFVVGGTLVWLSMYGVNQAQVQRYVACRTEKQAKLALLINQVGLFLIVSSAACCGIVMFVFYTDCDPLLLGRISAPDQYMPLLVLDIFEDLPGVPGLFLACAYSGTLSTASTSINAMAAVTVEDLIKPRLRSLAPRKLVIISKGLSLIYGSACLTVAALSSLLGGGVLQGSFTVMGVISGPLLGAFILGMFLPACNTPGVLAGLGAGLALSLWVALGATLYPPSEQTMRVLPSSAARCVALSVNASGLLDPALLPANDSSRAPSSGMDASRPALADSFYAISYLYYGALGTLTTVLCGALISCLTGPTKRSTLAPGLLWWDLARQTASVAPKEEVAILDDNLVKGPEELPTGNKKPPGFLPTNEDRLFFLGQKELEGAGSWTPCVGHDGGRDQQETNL", "format": "cell-based"}, "hNIS [2]": {"target": "T1, hNIS", "format": "cell-based", "settings": "read-out: IC50, inhibition of [18F]SO3F- uptake; HCT116-C19 cells"}, "mouse thyroid": {"system": "mouse thyroid", "settings": "in vivo; cited from earlier work"}, "NIS": {"system": "NIS", "settings": "read-out: IC50 for inhibition of [124I]I- uptake; cited from earlier work"}, "[3]": {"assay": "PET/CT imaging biodistribution in Balb/c mice", "format": "in vivo, mouse", "procedure,_shortened": "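Female Balb/c mice (4-8 weeks) received NaClO4 (250 mg/kg i.p. in 0.9% NaCl) or an equal volume of saline 1 h before scanning. Dynamic PET ran for 2 h from <1 min after radiotracer injection, followed by CT. Data were corrected and binned into 5 min then 30 min frames. Manual ROIs were drawn at a 10% max-count threshold and reported as %ID (whole body minus tail) and %ID/g.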"}, "[4]": {"assay": "human serum stability by TLC"}, "HCT116 cells": {"system": "HCT116 cells", "assay": "[18F]SO3F- uptake in hNIS-negative parental HCT116 cells", "format": "cell-based, human", "settings": "presence or absence of NaClO4"}, "[5]": {"assay": "ex vivo biodistribution in Balb/c mice", "set-up": "species or system mouse", "settings": "2.25 h post-injection", "procedure,_shortened": "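Female Balb/c mice (4-8 weeks) were pretreated 1 h before the radiotracer with NaClO4 (250 mg/kg i.p. in 0.9% NaCl) or with a saline sham. After the 2 h PET scan, mice were culled by cervical dislocation at 2.25 h post-injection. Thyroid was dissected under a microscope. Tissues were weighed and gamma-counted, giving %ID/g; n = 3, SD.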"}, "hNIS [6]": {"target": "T1, hNIS", "format": "cell-based", "remark": "listed apart in the source"}, "[7]": {"assay": "stability of formulated tracer", "format": "physicochemical"}, "[8]": {"settings": "read-out: IC50, inhibition of [99mTc]TcO4- uptake via hNIS"}, "[9]": {"settings": "read-out: IC50, inhibition of anion uptake via hNIS"}, "[10]": {"settings": "normal mice, PET time-activity curves"}},
  "note": "Entries after “also recorded” stand apart in the source; their conditions may differ. Read-outs that look alike come from different tables or passages of the source.",
  "data": [
    {"smiles": "F[B-](F)(F)F", "note": "[BF4^-, tetrafluoroborate]", "values": [
      {"measurement": "IC50", "setting": "hNIS [1]; [8]", "value": "290 to 4500", "unit": "nM"}
    ]},
    {"smiles": "O=S(=O)(O)F", "note": "[SO3F^-, fluorosulfate]", "values": [
      {"measurement": "IC50", "setting": "hNIS [2]", "value": 1600, "unit": "nM"},
      {"measurement": "inhibition of radioiodide uptake in mouse thyroid", "setting": "mouse thyroid", "value": "inhibit radioiodide uptake"},
      {"measurement": "IC50", "setting": "hNIS [1]; [8]", "value": "550 to 560", "unit": "nM"},
      {"measurement": "IC50", "setting": "hNIS [1]; [9]", "value": 560, "unit": "nM"}
    ]},
    {"smiles": "[O-][Cl+3]([O-])([O-])O", "note": "[ClO4^-, perchlorate]", "values": [
      {"measurement": "IC50", "setting": "NIS", "value": 100, "unit": "nM"}
    ]},
    {"smiles": "[O]=[Tc](=[O])(=[O])[OH]", "note": "[TcO4^-, pertechnetate]", "values": [
      {"measurement": "IC50", "setting": "hNIS [1]; [8]", "value": 70, "unit": "nM"}
    ]},
    {"smiles": "I", "note": "[I^-, iodide]", "values": [
      {"measurement": "IC50", "setting": "hNIS [1]; [8]", "value": "2700 to 4700", "unit": "nM"},
      {"measurement": "IC50", "setting": "hNIS [1]; [9]", "value": "> 2700", "unit": "nM"}
    ]},
    {"smiles": "O=S(=O)(O)F", "note": "[[^18F]SO3F^-] [[^18F]Fluorosulfate]", "values": [
      {"measurement": "bone %ID/g relative to that in thyroid", "setting": "[3]; 30 min", "value": "< 1", "unit": "%"},
      {"measurement": "time of maximum thyroid uptake", "setting": "[3]; PET, normal mice", "value": 30, "unit": "min"},
      {"measurement": "salivary gland uptake (PET)", "setting": "[3]; normal mice, 30 min", "value": "32 ± 9", "unit": "%ID/g"},
      {"measurement": "thyroid uptake (PET)", "setting": "[3]; normal mice, 30 min", "value": "563 ± 140", "unit": "%ID/g"},
      {"measurement": "bone uptake (PET)", "setting": "[3]; normal mice, 60 min", "value": "3 ± 1", "unit": "%ID/g"},
      {"measurement": "stomach uptake (PET)", "setting": "[3]; normal mice, 90 min", "value": "68 ± 21", "unit": "%ID/g"},
      {"measurement": "time at which stomach uptake reaches a plateau", "setting": "[3]; [10]", "value": "around 90 min"},
      {"measurement": "time at which thyroid and salivary gland uptake reaches a plateau", "setting": "[3]; [10]", "value": "30 to 45", "unit": "min"},
      {"measurement": "RCP after incubation with human serum", "setting": "[4]; 4 h, TLC of supernatant after ethanol protein precipitation", "value": "> 95", "unit": "%"},
      {"measurement": "radioactivity associated with the protein pellet", "setting": "[4]; human serum, ethanol precipitation", "value": "no significant radioactivity"},
      {"measurement": "uptake of radiotracer in parental HCT116 cells", "setting": "HCT116 cells", "value": "No uptake; also recorded: absent"},
      {"measurement": "bladder radioactivity (ex vivo)", "setting": "[5]", "value": "15 ± 14", "unit": "%ID/g"},
      {"measurement": "bone uptake (ex vivo)", "setting": "[5]", "value": "17 ± 3", "unit": "%ID/g"},
      {"measurement": "bone uptake (ex vivo) with perchlorate", "setting": "[5]; mice administered NaClO4", "value": "not blocked"},
      {"measurement": "salivary gland uptake (ex vivo) with NaClO4", "setting": "[5]; mice administered NaClO4", "value": "2.6 ± 1.7", "unit": "%ID/g"},
      {"measurement": "stomach uptake (ex vivo) with NaClO4", "setting": "[5]; mice administered NaClO4", "value": "3.0 ± 1.7", "unit": "%ID/g"},
      {"measurement": "thyroid uptake (ex vivo) with NaClO4", "setting": "[5]; mice administered NaClO4", "value": "4.3 ± 4.6", "unit": "%ID/g"},
      {"measurement": "salivary gland uptake (ex vivo)", "setting": "[5]; without NaClO4", "value": "18 ± 4", "unit": "%ID/g"},
      {"measurement": "stomach uptake (ex vivo)", "setting": "[5]; without NaClO4", "value": "59 ± 10", "unit": "%ID/g"},
      {"measurement": "thyroid uptake (ex vivo)", "setting": "[5]; without NaClO4", "value": "144 ± 71", "unit": "%ID/g"},
      {"measurement": "uptake of radiotracer in HCT116-C19 cells", "setting": "hNIS [6]", "value": "Specific, blockable hNIS-mediated uptake; also recorded: Significant uptake"},
      {"measurement": "uptake of radiotracer in HCT116-C19 cells with NaClO4", "setting": "hNIS [6]", "value": "blocked"},
      {"measurement": "RCP after standing", "setting": "[7]; formulated tracer, room temperature, 4 h, IC and TLC", "value": "> 95", "unit": "%"},
      {"measurement": "RCP under acidic conditions", "setting": "[7]; pH 3.0, 4 h", "value": "similarly constant"}
    ]}
  ]
}
